An excerpt weighted towards active compounds, which were near 2.1% of everything screened.
ASAP1 inh: blocks human ASAP1-stimulated Arf1 GTP hydrolysis; Q9ULH1; GDP FP detection; inhibition, % at 16.5 µM; 360,000 tested, 0.19% active; in the data active means inhibition above about 25%
ARFGAP1 inhibitor: rat ARFGAP1 inhibition; Arfgap1-stimulated ARF1 GTP hydrolysis, GDP FP detection; inhibition, % at 16.5 µM; 360,000 tested, 0.26% active;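 active means inhibition above a per-plate limit, mean inhibition of low control wells plus 3 SD, cut at about 25% in these data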
Target sequence (Q62848 1-136 limits assumed): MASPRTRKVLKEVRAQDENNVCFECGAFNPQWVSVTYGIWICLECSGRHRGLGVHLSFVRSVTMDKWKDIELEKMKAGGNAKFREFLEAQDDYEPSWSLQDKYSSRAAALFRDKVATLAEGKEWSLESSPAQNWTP
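Repeats: one replicate per compound; assay system: rat Arfgap1 catalytic domain, aa 1-136; times: enzyme reaction 120 min at 25 °C after 20 min preincubation; detection: FP of antibody-bound GDP Alexa 633 tracer, ex 620/em 688 nm; benchmarks: high control wells lacking Arfgap1, low control full reaction with DMSO; reagent: human ARF1(Δ1-17)-GTP substrate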
A3A deaminase: inhibitors of human APOBEC3A DNA deaminase; recombinant A3A, FAM/TAMRA ssDNA deamination fluorescence; inhibition, % at 20 µM; 330,000 tested, 0.41% active; AID 493011;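 active means at least 40% inhibition at 20 µM here, with at most 30% in a related deaminase screen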
Target sequence (P31941 whole entry, looked up): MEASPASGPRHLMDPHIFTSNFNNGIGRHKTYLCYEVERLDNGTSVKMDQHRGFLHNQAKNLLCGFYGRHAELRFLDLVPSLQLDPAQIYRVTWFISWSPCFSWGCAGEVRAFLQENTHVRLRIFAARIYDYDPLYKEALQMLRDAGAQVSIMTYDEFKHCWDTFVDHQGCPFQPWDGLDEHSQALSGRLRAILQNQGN
Statin myotox sup: protects C2C12 myotubes from simvastatin toxicity; ATP luminescence, 48 h; scaled: DMSO 0, geranylgeraniol control 100; rescue of ATP level, % at 7.49 µM; 330,000 tested, 0.78% active; AID 602340;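 active means mean ATP rescue above about 67%, or every replicate alone reaching that limit, limit read from the data, passing the limit was not always enough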;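 further: myotubes were challenged with 10 µM simvastatin during compound exposure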
Mot1-301 SUMO: inhibitors of SUMOylation pathway: yeast Mot1-301 growth rescue | S. cerevisiae Mot1-301 growth rescue, ATP luminescence, 38.5C; percent above DMSO median, 100 means doubled | growth rescue, % at 18.8 µM | 320,000 tested, 1% active | AID 2716;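 active means every valid replicate shows activation above 250% relative to neutral control wells; inactive means the rest, any valid replicate at or below 250%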
APOBEC3G inh: APOBEC3G (human) deaminase inhibition; Q9HC16; recombinant A3G, ssDNA deamination FAM/TAMRA fluorescence; inhibition, % at 20 µM; 330,000 tested, 0.28% active;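 active means inhibition of at least 40% at 20 µM, with no more than 30% in the related APOBEC3A deaminase screen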
A3A conf: APOBEC3A (human) deaminase inhibition, confirmed; shares compounds with A3A deaminase; 1,400 tested, 63% active; inhibition, % at 20 µM; recombinant A3A, ssDNA deaminase UDG fluorescence assay;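 active means inhibition reaching a set limit, 80% of the first screen's cutoff, at 20 µM in any replicate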
UDG ctr A3A: counter-screen for APOBEC3A inhibitors: UDG | shares compounds with A3A deaminase | UDG counterscreen, FAM/TAMRA uracil oligo fluorescence | inhibition, % at 20 µM | 1,000 tested, under 10 active | AID 504714; call rule not given here
A number is an active result; . = inactive; / = no result given.

SMILES	ASAP1 inh	ARFGAP1 inhibitor	A3A deaminase	Statin myotox sup	Mot1-301 SUMO	APOBEC3G inh	A3A conf	UDG ctr A3A
C/C(=N\NC(=O)CN1CCCCC1)c1ccccc1O	.	.	40	.	.	.	.	/
CCn1cc(/C=C(\NC(=O)c2ccccc2F)C(=O)NCCN2CCOCC2)c2ccccc21	.	.	81	.	.	.	.	.
O=C(C[C@@H]1CC[C@H](NS(=O)(=O)c2ccccc2)[C@H](CO)O1)NCCN1CCCCC1	/	/	/	.	/	/	/	/
O=C(C1CCCC1)N1[C@@H]2CN(S(=O)(=O)c3ccccc3)c3ccccc3[C@@H]2[C@@H]1CO	/	/	/	.	/	/	/	/
CN1C(=O)c2cc(NS(C)(=O)=O)ccc2OC[C@@H]2O[C@H](CC(=O)NCc3ccc(-c4ccccc4)cc3)CC[C@@H]21	/	/	/	.	/	/	/	/
O=C(O)Cc1ccc(S(=O)(=O)N2CCCC2)s1	.	.	49	.	.	.	51	.
CCCCOc1ccc(C(=O)Nc2ccc(C)cc2[N+](=O)[O-])cc1	.	.	.	/	.	.	/	/
COc1ccc(/C=C/C(=O)OC2CCCCC2CN(C)C)cc1 (centres undefined)	.	.	.	/	.	.	/	/
O=C(CSc1ncccn1)N1CCN(C(c2ccccc2)c2ccccc2)CC1	.	.	47.3	.	.	.	69.9	.
CC(C)OC(=O)CSc1nnc(-c2ccncc2)n1N	.	.	.	.	.	.	/	/
CC(C)(C)C1CCC(OC(=O)C[N+]2(C)CCCC2)CC1 (centres undefined)	.	.	47	/	.	.	79	.
C[N+](C)(C)CCCCCCC(=O)/C=N/O	.	.	61	/	.	.	67	.
Cc1ccccc1NC(=O)N(C(C)C)C(C)C	.	.	83	.	.	.	.	.
COC(=O)C1[C@H]2C(=O)N(Cc3cccs3)C[C@]23C=C[C@H]1O3 (some centres undefined)	.	.	.	.	.	.	/	/
CSC1=NSC2=NC(=O)/C(=C/c3coc4ccc(O)cc4c3=O)C(=N)N12	.	.	45	.	.	.	36	.
CCN1CCN(c2ccc(S(=O)(=O)N3CCCCC3)cc2NC(=O)Cc2ccccc2)CC1	.	.	57	.	.	.	64	.
Cn1c(=Nc2ccc(N3CCOCC3)cc2)ccc2ccccc21	.	.	54	/	.	.	.	/
O=C(c1cccc(S(=O)(=O)NCc2ccc3c(c2)OCO3)c1)N1CCCC1	.	.	88.6	.	.	.	.	.
Cc1cccc(C)c1NC(=O)CSc1nnc(NC(=O)c2ccccc2C(=O)O)s1	.	.	64	.	.	.	.	/
C/C(N)=C(/C#N)C(=O)CSc1nnc(C)n1-c1ccccc1	.	.	.	/	.	.	/	/
O=C(C[C@H]1C[C@@H]2c3cc(NC(=O)C4CCOCC4)ccc3O[C@@H]2[C@H](CO)O1)NCC(F)(F)F	/	/	/	.	/	/	/	/
Cc1nnc(SCC(=O)Nc2ccc3c(c2)OCCO3)n1N	.	.	.	.	.	.	/	/
CCCCn1c(N)c(-c2nc3ccccc3o2)c2c([N+](=O)[O-])nn(C)c(=O)c21	.	.	52.8	/	.	.	.	/
O=C(CCN1CCCCC1)NCC[C@@H]1CC[C@H](NS(=O)(=O)c2cccc(F)c2)[C@@H](CO)O1	/	/	/	.	/	/	/	/
Cc1c2cccn2cc[n+]1C	.	.	42	/	.	.	78	.
COc1ccc([N+](=O)[O-])cc1CSc1ccccn1	.	.	52	.	.	.	46	.
CO[C@H]1CN(C)C(=O)c2ccc(NC(=O)Cc3ccccc3)cc2OC[C@H](C)N(C(=O)c2ccccc2F)C[C@H]1C	/	/	/	.	/	/	/	/
C[C@@H]1CN([C@@H](C)CO)C(=O)c2cc(NC(=O)CCC(F)(F)F)ccc2O[C@@H](C)CCCCO[C@H]1CN(C)C(=O)CCCN(C)C	/	/	/	.	/	/	/	/
Cc1ccc(C(C(=O)NC2CCCCC2)N(C(=O)Cc2c[nH]c3ccccc23)c2ccccc2C)o1 (centres undefined)	.	.	45	/	.	.	.	.
